Data as given in ChEMBL document CHEMBL1649494, “Hypersusceptibility to azole antifungals in a clinical isolate of Candida glabrata with reduced aerobic growth” (2009).
In brackets after ≈: the same amount, converted by molar mass.

Assays:
Assay type in all cases: functional
[1] = tested on: Nakaseomyces glabratus; assay: Antifungal activity against Candida glabrata isolate 21231 at 10 ug after 48 hrs by disk diffusion method; conditions: isolate 21231, 48 h, read-out: DIZ
[2] = tested on: Nakaseomyces glabratus; assay: Antifungal activity against Candida glabrata isolate 22853 at 10 ug after 48 hrs by disk diffusion method; conditions: isolate 22853, 48 h, read-out: DIZ
[3] = tested on: Nakaseomyces glabratus; assay: Antifungal activity against Candida glabrata isolate 22852 at 10 ug after 48 hrs by disk diffusion method; conditions: isolate 22852, 48 h, read-out: DIZ
[4] = tested on: Nakaseomyces glabratus; assay: Antifungal activity against Candida glabrata isolate 21231 by Etest method
In short: (§1)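 MIC by Etest strips on Casitone agar plates (pH 7.2, chloramphenicol-supplemented), run per manufacturer's recommendations; isolates maintained on YEPD agar by regular passage.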

[5] = tested on: Nakaseomyces glabratus; assay: Antifungal activity against Candida glabrata isolate 22853 by Etest method; in short: as §1
[6] = tested on: Nakaseomyces glabratus; assay: Antifungal activity against Candida glabrata isolate 22852 by Etest method; in short: as §1
[7] = tested on: Nakaseomyces glabratus; assay: Antifungal activity against Candida glabrata isolate 21231 at 15 ug after 48 hrs by disk diffusion method; conditions: isolate 21231, 48 h, read-out: DIZ
[8] = tested on: Nakaseomyces glabratus; assay: Antifungal activity against Candida glabrata isolate 22852 at 15 ug after 48 hrs by disk diffusion method; conditions: isolate 22852, 48 h, read-out: DIZ
[9] = tested on: Nakaseomyces glabratus; assay: Antifungal activity against Candida glabrata isolate 22853 at 15 ug after 48 hrs by disk diffusion method; conditions: isolate 22853, 48 h, read-out: DIZ

**Q.** For `Clc1ccccc1C(c1ccccc1)(c1ccccc1)n1ccnc1` [CLOTRIMAZOLE], which zone of inhibition at 10 µg/disc [1] is on record?
**A.** Its zone of inhibition at 10 µg/disc is 25 mm.

**Q.** And the zone of inhibition at 10 µg/disc [2]?
**A.** Its zone of inhibition at 10 µg/disc is 12 mm.

**Q.** What about the zone of inhibition at 10 µg/disc [3] of the same compound?
**A.** The zone of inhibition at 10 µg/disc was 50 mm.

**Q.** Which zone of inhibition at 10 µg/disc [1] does the source give for `C[C@@H]1[C@H](O)[C@@H](C)/C=C/C=C/C=C/C=C/C=C/C=C/C=C/[C@H](O[C@@H]2O[C@H](C)[C@@H](O)[C@H](N)[C@@H]2O)C[C@@H]2O[C@](O)(C[C@@H](O)C[C@@H](O)[C@H](O)CC[C@@H](O)C[C@@H](O)CC(=O)O[C@H]1C)C[C@H](O)[C@H]2C(=O)O` [AMPHOTERICIN B] here?
**A.** Its zone of inhibition at 10 µg/disc is 27 mm.

**Q.** And the zone of inhibition at 10 µg/disc [2]?
**A.** The zone of inhibition at 10 µg/disc was 31 mm.

**Q.** And the MIC [4]?
**A.** Its MIC is 0.047 µg/mL (≈ 0.0509 µM).

**Q.** What about the MIC [5] of the same compound?
**A.** Its MIC is 0.047 µg/mL (≈ 0.0509 µM).

**Q.** What about the MIC [6] of the same compound?
**A.** Its MIC is 0.032 µg/mL (≈ 0.0346 µM).

**Q.** And the zone of inhibition at 10 µg/disc [3]?
**A.** Its zone of inhibition at 10 µg/disc is 40 mm.

**Q.** Which zone of inhibition at 10 µg/disc [1] does the source give for `CC(=O)N1CCN(c2ccc(OCC3COC(Cn4ccnc4)(c4ccc(Cl)cc4Cl)O3)cc2)CC1` (configuration not stated) [KETOCONAZOLE] here?
**A.** Its zone of inhibition at 10 µg/disc is 33 mm.

**Q.** What about the zone of inhibition at 10 µg/disc [2] of the same compound?
**A.** Its zone of inhibition at 10 µg/disc is 16 mm.

**Q.** And the zone of inhibition at 10 µg/disc [3]?
**A.** The zone of inhibition at 10 µg/disc was 50 mm.

**Q.** Which results are given for `C[C@@H](c1ncncc1F)[C@](O)(Cn1cncn1)c1ccc(F)cc1F` [VORICONAZOLE]?
**A.** MIC [4]: 0.047 µg/mL (≈ 0.135 µM); MIC [5]: 4 µg/mL (≈ 11.5 µM); MIC [6]: 0.003 µg/mL (≈ 0.00859 µM)

**Q.** What does the source list for `Clc1ccc(COC(Cn2ccnc2)c2ccc(Cl)cc2Cl)c(Cl)c1` (configuration not stated) [MICONAZOLE]?
**A.** zone of inhibition at 10 µg/disc [1]: 21 mm; zone of inhibition at 10 µg/disc [2]: 0 mm; zone of inhibition at 10 µg/disc [3]: 35 mm

**Q.** What does the source list for `Clc1ccc(COC(Cn2ccnc2)c2ccc(Cl)cc2Cl)cc1` (configuration not stated) [ECONAZOLE]?
**A.** zone of inhibition at 10 µg/disc [1]: 25 mm; zone of inhibition at 10 µg/disc [2]: 13 mm; zone of inhibition at 10 µg/disc [3]: 50 mm

**Q.** Which results are given for `OC(Cn1cncn1)(Cn1cncn1)c1ccc(F)cc1F` [FLUCONAZOLE]?
**A.** zone of inhibition at 15 µg/disc [7]: 21 mm; MIC [4]: 6 µg/mL (≈ 19.6 µM); MIC [5]: > 256 µg/mL; MIC [6]: 0.94 µg/mL (≈ 3.07 µM); zone of inhibition at 15 µg/disc [8]: 50 mm; zone of inhibition at 15 µg/disc [9]: 0 mm
